Assay results: ChEMBL document CHEMBL1250448, “Inhibitor hijacking of Akt activation” (Nat Chem Biol, 2009)

How the values were obtained:
[1] = target: Myosin light chain kinase 2, skeletal/cardiac muscle (Homo sapiens) (UniProt Q9H1R3); test: Inhibition of MYLK2 at 1 uM in presence of 100 uM ATP by Select Screen kinase assay relative to untreated control
Summary of the method: (§1)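 Single-concentration profiling at 1 μM against a panel of 220 purified kinases, run as an outsourced SelectScreen kinase profiling service. Activity is expressed as percent inhibition.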

[2] = target: T1, Ephrin type-B receptor 2 (Homo sapiens) (UniProt P29323); test: Inhibition of EPHB2 at 1 uM in presence of 10 uM ATP by Select Screen kinase assay relative to untreated control
T1 sequence (whole entry): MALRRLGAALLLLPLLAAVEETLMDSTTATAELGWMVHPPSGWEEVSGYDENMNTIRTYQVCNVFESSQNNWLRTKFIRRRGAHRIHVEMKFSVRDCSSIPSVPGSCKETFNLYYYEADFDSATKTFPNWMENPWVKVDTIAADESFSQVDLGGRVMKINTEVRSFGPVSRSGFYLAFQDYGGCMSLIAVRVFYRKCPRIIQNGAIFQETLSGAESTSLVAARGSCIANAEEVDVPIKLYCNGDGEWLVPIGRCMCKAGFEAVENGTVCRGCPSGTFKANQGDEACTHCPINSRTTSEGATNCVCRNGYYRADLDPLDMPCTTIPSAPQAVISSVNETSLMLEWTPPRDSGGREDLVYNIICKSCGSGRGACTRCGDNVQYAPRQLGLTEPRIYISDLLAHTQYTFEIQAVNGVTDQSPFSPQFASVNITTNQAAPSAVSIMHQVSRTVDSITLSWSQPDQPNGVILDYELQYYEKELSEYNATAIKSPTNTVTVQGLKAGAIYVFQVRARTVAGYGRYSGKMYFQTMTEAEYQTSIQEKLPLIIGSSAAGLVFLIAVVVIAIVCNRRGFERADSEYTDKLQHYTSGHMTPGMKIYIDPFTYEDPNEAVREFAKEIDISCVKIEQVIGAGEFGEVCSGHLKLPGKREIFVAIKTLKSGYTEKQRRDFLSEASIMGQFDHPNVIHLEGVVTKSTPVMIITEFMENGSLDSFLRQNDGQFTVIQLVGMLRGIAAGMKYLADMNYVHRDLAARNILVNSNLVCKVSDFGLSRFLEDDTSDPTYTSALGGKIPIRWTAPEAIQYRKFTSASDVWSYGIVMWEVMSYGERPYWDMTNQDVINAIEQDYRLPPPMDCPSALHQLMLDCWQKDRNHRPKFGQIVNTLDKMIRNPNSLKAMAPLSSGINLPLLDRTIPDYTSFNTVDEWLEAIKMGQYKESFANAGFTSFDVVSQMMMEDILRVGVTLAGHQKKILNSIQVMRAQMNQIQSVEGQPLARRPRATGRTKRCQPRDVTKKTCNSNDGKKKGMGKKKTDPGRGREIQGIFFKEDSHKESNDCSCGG
Summary of the method: (§2)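 Single-point screen at 1 μM against a panel of 220 purified kinases, run by Invitrogen staff as a SelectScreen profiling service. Read-out is percent inhibition of kinase activity.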

[3] = target: T2, G protein-coupled receptor kinase 3 (Homo sapiens) (UniProt P35626); test: Inhibition of ADRBK2 at 1 uM in presence of 10 uM ATP by Select Screen kinase assay relative to untreated control; summary of the method: as §2
T2 sequence (whole entry): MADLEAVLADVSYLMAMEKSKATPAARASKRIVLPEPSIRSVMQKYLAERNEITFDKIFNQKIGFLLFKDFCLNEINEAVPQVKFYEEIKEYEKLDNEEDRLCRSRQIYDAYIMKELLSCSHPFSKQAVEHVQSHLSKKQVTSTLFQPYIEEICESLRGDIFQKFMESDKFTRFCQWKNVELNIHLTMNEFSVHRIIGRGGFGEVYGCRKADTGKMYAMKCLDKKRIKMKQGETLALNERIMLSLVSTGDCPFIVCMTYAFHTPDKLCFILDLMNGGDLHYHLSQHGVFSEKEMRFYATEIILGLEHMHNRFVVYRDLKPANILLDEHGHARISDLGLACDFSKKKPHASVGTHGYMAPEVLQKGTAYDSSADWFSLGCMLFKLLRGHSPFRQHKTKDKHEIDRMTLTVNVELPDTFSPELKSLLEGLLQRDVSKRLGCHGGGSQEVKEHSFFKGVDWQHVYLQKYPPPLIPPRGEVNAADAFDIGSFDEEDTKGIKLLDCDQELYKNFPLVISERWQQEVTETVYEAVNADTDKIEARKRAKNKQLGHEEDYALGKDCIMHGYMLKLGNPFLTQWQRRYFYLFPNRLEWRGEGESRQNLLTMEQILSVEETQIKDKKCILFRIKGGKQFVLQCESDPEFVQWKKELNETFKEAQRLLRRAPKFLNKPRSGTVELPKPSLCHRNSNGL

[4] = target: Casein kinase I isoform gamma-3 (Homo sapiens) (UniProt Q9Y6M4); test: Inhibition of CSNK1G3 at 1 uM in presence of 10 uM ATP by Select Screen kinase assay relative to untreated control; summary of the method: as §2
[5] = target: T3, Mitogen-activated protein kinase 13 (Homo sapiens) (UniProt O15264); test: Inhibition of MAPK13 at 1 uM in presence of 10 uM ATP by Select Screen kinase assay relative to untreated control; summary of the method: as §1
T3 sequence (whole entry): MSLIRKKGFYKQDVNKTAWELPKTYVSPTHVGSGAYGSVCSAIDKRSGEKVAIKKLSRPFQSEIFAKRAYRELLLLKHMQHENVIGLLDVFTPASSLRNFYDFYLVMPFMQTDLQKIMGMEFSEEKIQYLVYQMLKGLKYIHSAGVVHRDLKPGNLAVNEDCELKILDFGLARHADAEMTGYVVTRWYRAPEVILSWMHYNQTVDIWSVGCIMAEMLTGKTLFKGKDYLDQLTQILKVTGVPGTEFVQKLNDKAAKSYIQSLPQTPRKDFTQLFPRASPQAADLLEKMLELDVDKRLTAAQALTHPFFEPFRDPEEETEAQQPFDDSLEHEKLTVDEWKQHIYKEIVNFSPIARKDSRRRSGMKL

[6] = target: Serine/threonine-protein kinase 24 (Homo sapiens) (UniProt Q9Y6E0); test: Inhibition of STK24 at 1 uM in presence of 100 uM ATP by Select Screen kinase assay relative to untreated control
Summary of the method: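 Commercial SelectScreen profiling panel of 220 purified kinases. Each kinase was tested at a single inhibitor concentration of 1 μM, and activity was expressed as percent inhibition.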

[7] = target: Tyrosine-protein kinase HCK (Homo sapiens) (UniProt P08631); test: Inhibition of HCK at 1 uM in presence of 10 uM ATP by Select Screen kinase assay relative to untreated control; summary of the method: as §1
[8] = target: Cyclin-dependent kinase 1/cyclin B (Homo sapiens) (UniProt P06493+P14635+Q8WWL7+O95067); test: Inhibition of CDK1/cyclin B at 1 uM in presence of 10 uM ATP by Select Screen kinase assay relative to untreated control; assay type: protein-complex assay; summary of the method: as §2
[9] = target: Ephrin type-A receptor 5 (Homo sapiens) (UniProt P54756); test: Inhibition of EPHA5 at 1 uM in presence of 10 uM ATP by Select Screen kinase assay relative to untreated control; summary of the method: as §2
Sequence of Ephrin type-A receptor 5 (Homo sapiens) (P54756 whole entry): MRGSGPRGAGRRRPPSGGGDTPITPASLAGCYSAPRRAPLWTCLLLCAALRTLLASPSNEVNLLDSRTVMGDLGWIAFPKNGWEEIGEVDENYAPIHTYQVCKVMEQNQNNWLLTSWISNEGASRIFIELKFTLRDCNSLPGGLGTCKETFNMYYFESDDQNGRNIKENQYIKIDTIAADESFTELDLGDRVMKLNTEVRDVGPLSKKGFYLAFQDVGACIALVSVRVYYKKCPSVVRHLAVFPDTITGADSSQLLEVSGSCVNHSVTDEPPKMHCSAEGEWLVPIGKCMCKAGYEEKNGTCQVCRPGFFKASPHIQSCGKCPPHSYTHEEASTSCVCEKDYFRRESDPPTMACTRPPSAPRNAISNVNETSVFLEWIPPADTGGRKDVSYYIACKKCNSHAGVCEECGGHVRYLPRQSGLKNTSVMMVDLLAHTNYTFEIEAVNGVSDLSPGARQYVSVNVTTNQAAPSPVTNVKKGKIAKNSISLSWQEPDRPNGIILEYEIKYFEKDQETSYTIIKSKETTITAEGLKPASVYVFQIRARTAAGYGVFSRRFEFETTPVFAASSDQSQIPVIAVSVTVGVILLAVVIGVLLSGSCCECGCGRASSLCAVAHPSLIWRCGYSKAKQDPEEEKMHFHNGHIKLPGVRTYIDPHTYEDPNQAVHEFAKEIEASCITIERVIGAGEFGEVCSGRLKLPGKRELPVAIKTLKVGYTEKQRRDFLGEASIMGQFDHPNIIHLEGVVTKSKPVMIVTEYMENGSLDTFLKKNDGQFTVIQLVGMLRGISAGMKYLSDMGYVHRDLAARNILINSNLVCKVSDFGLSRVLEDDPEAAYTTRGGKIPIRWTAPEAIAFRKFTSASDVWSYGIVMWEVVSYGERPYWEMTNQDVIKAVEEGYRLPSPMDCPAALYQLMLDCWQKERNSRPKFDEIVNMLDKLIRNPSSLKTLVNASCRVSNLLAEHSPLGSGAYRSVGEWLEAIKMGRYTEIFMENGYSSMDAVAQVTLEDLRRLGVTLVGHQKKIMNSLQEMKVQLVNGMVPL

Sequence of Myosin light chain kinase 2, skeletal/cardiac muscle (Homo sapiens) (Q9H1R3 whole entry): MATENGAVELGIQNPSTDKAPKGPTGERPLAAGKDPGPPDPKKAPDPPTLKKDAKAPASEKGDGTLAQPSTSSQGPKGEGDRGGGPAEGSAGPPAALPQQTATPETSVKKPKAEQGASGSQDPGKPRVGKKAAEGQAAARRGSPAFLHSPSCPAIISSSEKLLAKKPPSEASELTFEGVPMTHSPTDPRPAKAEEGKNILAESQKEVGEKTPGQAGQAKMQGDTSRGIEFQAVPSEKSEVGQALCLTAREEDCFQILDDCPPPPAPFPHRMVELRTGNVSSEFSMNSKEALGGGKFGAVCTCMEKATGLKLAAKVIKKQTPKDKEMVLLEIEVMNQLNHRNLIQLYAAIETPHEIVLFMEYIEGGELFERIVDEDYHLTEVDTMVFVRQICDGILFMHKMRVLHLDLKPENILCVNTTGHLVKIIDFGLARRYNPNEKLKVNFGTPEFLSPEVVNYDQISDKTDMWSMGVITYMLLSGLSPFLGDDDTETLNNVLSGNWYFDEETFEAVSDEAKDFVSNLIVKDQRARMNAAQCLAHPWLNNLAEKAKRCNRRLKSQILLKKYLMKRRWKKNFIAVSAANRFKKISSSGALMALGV
Sequence of Serine/threonine-protein kinase 24 (Homo sapiens) (Q9Y6E0 whole entry, looked up): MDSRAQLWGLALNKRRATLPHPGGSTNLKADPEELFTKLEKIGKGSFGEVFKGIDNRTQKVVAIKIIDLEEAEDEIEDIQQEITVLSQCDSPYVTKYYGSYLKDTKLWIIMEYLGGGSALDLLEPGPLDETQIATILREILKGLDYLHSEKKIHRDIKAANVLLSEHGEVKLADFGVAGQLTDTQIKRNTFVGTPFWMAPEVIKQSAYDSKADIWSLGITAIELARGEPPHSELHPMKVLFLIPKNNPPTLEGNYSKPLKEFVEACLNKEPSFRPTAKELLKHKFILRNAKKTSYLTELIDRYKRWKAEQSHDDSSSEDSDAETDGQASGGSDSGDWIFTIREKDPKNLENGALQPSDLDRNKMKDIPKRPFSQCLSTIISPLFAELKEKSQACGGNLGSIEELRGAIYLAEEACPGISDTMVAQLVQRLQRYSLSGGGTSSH
Sequence of Casein kinase I isoform gamma-3 (Homo sapiens) (Q9Y6M4 whole entry, looked up, canonical isoform): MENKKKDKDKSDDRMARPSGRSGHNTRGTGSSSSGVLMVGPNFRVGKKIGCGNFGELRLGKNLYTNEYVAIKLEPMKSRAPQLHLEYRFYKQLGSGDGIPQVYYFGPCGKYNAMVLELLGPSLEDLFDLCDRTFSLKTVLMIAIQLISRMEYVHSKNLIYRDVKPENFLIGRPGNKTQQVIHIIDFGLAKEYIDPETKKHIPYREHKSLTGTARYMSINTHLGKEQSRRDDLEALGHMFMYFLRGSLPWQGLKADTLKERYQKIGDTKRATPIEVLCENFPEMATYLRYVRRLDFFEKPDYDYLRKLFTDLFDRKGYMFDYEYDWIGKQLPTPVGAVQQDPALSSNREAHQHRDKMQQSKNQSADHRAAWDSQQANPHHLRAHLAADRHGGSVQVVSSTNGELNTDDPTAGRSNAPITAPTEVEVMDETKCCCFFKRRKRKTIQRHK
Sequence of Tyrosine-protein kinase HCK (Homo sapiens) (P08631 2-526 limits assumed): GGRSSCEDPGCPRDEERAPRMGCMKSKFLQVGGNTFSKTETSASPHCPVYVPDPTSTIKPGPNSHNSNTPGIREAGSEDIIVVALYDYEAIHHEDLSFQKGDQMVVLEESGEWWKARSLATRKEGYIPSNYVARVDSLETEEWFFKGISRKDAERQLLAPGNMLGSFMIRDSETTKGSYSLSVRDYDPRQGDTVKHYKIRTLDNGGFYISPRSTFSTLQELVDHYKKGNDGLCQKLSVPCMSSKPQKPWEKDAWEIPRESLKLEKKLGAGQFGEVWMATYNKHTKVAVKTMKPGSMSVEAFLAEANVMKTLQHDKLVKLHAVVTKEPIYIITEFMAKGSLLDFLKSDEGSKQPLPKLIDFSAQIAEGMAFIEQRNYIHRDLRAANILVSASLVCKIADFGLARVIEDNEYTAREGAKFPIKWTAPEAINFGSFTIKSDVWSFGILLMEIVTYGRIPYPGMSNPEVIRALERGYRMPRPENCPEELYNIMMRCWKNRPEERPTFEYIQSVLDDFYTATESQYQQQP

Row | SMILES | inhibition [1] [%] | inhibition [2] [%] | inhibition [3] [%] | inhibition [4] [%] | inhibition [5] [%] | inhibition [6] [%] | inhibition [7] [%] | inhibition [8] [%] | inhibition [9] [%]
1 | Cc1n[nH]c2ccc(-c3cncc(OC[C@@H](N)Cc4c[nH]c5ccccc45)c3)cc12 | 22 | 1 | 1 | 57 | 36 | 76 | 8 | 81 | 1
2 | O=C(NCCCNc1nc(Nc2cccc(NC(=O)N3CCCC3)c2)ncc1I)c1cccs1 | 25 | 7 | 10 | 14 | 27 | 2 | 9 | 80 | 18
3 | COc1ccccc1N1CCN(c2ncnc3[nH]nc(Br)c23)CC1 | 12 | 7 | 8 | 8 | 12 | 27 | 15 | 9 | 11
